# High-throughput results from PubChem BioAssay.
# RGS4 block – human RGS4 inhibition; P49798; HEK293 M3R/RGS4 inducible, Fluo-4 calcium flux; stronger effect = higher value; triggered by carbachol at its EC20; B-score at 10 µM; hit rate 0.45% among 310,000;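 active = B-score, a plate-corrected calcium signal, over three deviations above library mean, with baseline fluorescence within five deviations of library mean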;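 note: RGS4 expression induced by doxycycline in cells with stable M3 receptor; B-score is computed from the integrated fluorescence ratio over baseline after carbachol; higher B-score means a larger calcium signal and so more RGS4 inhibition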
# Target sequence (P49798 whole entry, looked up): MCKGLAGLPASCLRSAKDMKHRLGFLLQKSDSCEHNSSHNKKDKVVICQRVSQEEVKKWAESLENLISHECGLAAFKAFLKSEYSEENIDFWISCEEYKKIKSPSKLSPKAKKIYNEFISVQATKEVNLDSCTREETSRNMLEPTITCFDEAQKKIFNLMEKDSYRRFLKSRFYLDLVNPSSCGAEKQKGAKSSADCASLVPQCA
# MrgX1 ag – agonists of human MrgX1 receptor | Q96LB2 | MrgX1-HEK293 cells, Fluo-4 calcium fluorescence, agonist mode; stronger effect = higher value | hit rate 0.44% among 310,000 | B-score at 10 µM;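 active = calcium response B-score plate-corrected fluorescence ratio at least 3 library SD, with starting fluorescence B-score inside 5 SD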
#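 Assay system: stable human MrgX1 HEK293 cell line. Quantity: 15,000 cells per well. Schedule: cells plated overnight, dye loaded 0.5 h 37 °C, 0.5 h room temperature. Detection: Fluo-4 NW calcium-flux fluorescence, kinetic read. Read-out basis: peak-minus-minimum fluorescence over baseline, converted to B scores. Control set: positive and negative control wells on each plate.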
# MrgX1 PAM – human MrgX1 positive allosteric modulation, primary screen; Q96LB2; MrgX1-HEK293, Fluo-4 calcium flux, FDSS; stronger effect = higher value; B-score at 10 µM; hit rate 0.63% among 310,000; AID 588675;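 active = plate-corrected calcium response at least 3 library SD above typical, normal starting fluorescence, not activating the receptor alone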;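 note: compound read alongside a low EC10 to EC30 dose of BAM8-22 agonist; peak minus trough fluorescence over baseline measured at the second addition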
# RGS4 pot – potentiators or activators of RGS4; HEK293 M3R/inducible RGS4, carbachol calcium flux Fluo4; stronger effect = lower value; B-score at 10 µM; hit rate 0.92% among 310,000;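 active = B-score of the integrated calcium signal more than 4 SD below the library mean, with starting fluorescence not abnormally high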;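 note: negative B-score means reduced calcium response which marks RGS4 activation or potentiation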
#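 Material: Inducible-RGS4 HEK293 cells carrying M3 receptor; also added: carbachol at ECmax as muscarinic agonist stimulus; incubation: compound preincubation 20 min at room temperature before agonist; signal: Fluo4-AM (2 µM) calcium-flux fluorescence, kinetic read; measure: integrated calcium ratio converted to B score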
# MrgX1 antag – blocks BAM8-22 activation of human MrgX1 receptor; MRGX1-HEK293 calcium flux, Fluo-4, BAM8-22 antagonism; stronger effect = lower value; B-score at 10 µM; hit rate 1.3% among 310,000; AID 588676;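 active = calcium-response B-score plate-corrected more than 3 library SD below zero, starting fluorescence within 5 deviations, no agonist response on first addition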;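 note: peak minus trough fluorescence over baseline after final BAM8-22 challenge near maximal dose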
# RGS4 inh valid – validation of RGS4 inhibitors; shares compounds with RGS4 block; calcium response, % at 10 µM; HEK293 M3R/RGS4, carbachol calcium Fluo-4 fluorescence; carbachol added at its EC20; 0 = buffer wells, 100 = carbachol control; AID 492999; hit rate 65% among 1,700;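 active = duplicate-averaged calcium response above the buffer-only control mean plus 5 SD of those controls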;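 note: integrated fluorescence ratio F max minus min over baseline F0; higher response in RGS4-induced cells means RGS4 inhibition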
# M3R Ca ctr – counter-screen for RGS4 inhibitors: effect in non-induced cells; hit rate 20% among 1,900; shares compounds with RGS4 block; HEK293 M3R non-induced, carbachol calcium Fluo-4; submaximal (EC20) carbachol stimulus; buffer wells 0%, carbachol control wells 100%; AID 493000; activity (percent), % at 10 µM; call rule not given here;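 note: RGS4 induction absent so cells express M3R without RGS4; higher means more calcium signal and flags a non-specific hit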
# M3R basal Ca ctr – signal in non-induced cells without carbachol, RGS4 inhibitor counter-screen; shares compounds with RGS4 block; HEK293 M3R/RGS4 non-induced, Fluo-4 calcium, no carbachol; normalised: buffer wells 0%, carbachol wells 100%; calcium response (agonist-mode artifact), % at 10 µM; hit rate 22% among 1,900; AID 493001;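 active = duplicate-averaged calcium rise in uninduced cells above buffer wells' mean plus 5 SD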
# * = called active by the depositor; i = inactive; / = not tested or not shown. Shown are actives, neighbours in structure and some others; about 3.5% of the full set was active somewhere.
SMILES,RGS4 block,MrgX1 ag,MrgX1 PAM,RGS4 pot,MrgX1 antag,RGS4 inh valid,M3R Ca ctr,M3R basal Ca ctr
CC(=O)Nc1cccc(C(=O)/C=C/c2ccc(N(C)C)cc2)c1,i,63*,i,i,i,i,i,156%*
O=C1NC[C@@H](Cc2cccc3ccccc23)N(CCC23CC4CC(CC(C4)C2)C3)C1=O,4.8*,i,i,i,i,12%*,32%*,i
CCCCC1=CC2=C(c3ccco3)C(=O)C(C)(OC(=O)c3ccc(OC)cc3)C(=O)C2=CN1CC(C)C (configuration not stated),6.8*,i,i,i,i,5.0%*,i,i
CCCCNC(=O)Nc1nnc(-c2ccc(Cl)cc2)o1,i,i,i,i,i,/,/,/
COc1ccc(-c2csc(NC3OC(=O)c4c3ccc(OC)c4OC)n2)cc1OC (configuration not stated),11*,i,i,i,i,44%*,i,i
COc1ccc(CNC(=O)C(C#N)c2nc3ccccc3nc2N2CCN(C)CC2)cc1 (configuration not stated),i,i,i,i,i,/,/,/
O=C1CC(c2ccccc2)Sc2nc3ccccc3n21 (configuration not stated),i,i,i,i,i,/,/,/
O=S(=O)(/N=C(\Sc1ccccc1)c1ccccc1)c1ccc(Cl)cc1,i,i,i,i,i,/,i,27%*
Cc1c(Cl)ccc2c(C(=O)O)cc(-c3ccccc3)nc12,5.8*,i,i,i,i,22%*,40%*,i
COc1ccc([C@@H]2CC=C(C(=O)O)[C@H](c3ccccc3F)N2S(=O)(=O)c2ccc(C)cc2)cc1OC,/,i,i,/,i,/,/,/
COc1ccc(C(=O)C(Sc2nnc(C)c(=O)[nH]2)c2ccc(OC)cc2)cc1 (configuration not stated),i,i,i,i,i,/,/,/
CC(C)(C)N(Cc1nc(-c2ccccc2)no1)C(=O)c1ccc2c(c1)OCO2,i,i,i,i,i,/,/,/
COc1cc2c(cc1OC)-c1cc(Nc3ccccc3)nc(=O)n1CC2,i,i,i,i,i,/,i,93%*
CCOC(=O)C1CCN(Cc2nc3ccccc3c(=O)n2-c2ccc(F)cc2)CC1,5.4*,i,i,i,i,i,i,i
CC(C)NC[C@@H](O)COc1cccc2ccccc12,i,i,i,i,i,/,/,/
Cc1cc(O)c(C(C[N+](=O)[O-])c2ccc(Cl)cc2)c(=O)o1 (configuration not stated),i,i,i,i,i,/,/,/
CCOc1ccc(C/C(O)=C2\C(=O)CC(C)(C)CC2=NCC(=O)O)cc1OCC,i,i,i,i,i,/,/,/
Cc1cc2cc(C)c(NCCNC(=O)c3ccccc3)nc2cc1C,i,i,i,i,i,i,i,i
COc1ccc(N(Cc2cc3ccc(C)cc3[nH]c2=O)C(=O)C2CCCO2)cc1 (configuration not stated),i,i,i,i,i,/,/,/
COc1ccc(NC(=O)C(c2ccccc2)N(C)C(=O)c2ccc(=O)[nH]c2)cc1 (configuration not stated),i,i,i,i,i,/,/,/
Oc1ccc(-c2csc(-c3cccnc3)n2)cc1O,i,i,i,i,i,/,/,/
C[C@]12C(=O)N(c3cccc(F)c3)C(=O)N1[C@@H]1c3ccccc3OC[C@@H]1[C@H]2c1ccccc1,i,i,i,i,i,i,i,i
CC(=O)C1=C(C)OC(N)=C(C#N)C1c1cc2cccc(C)c2nc1Cl (configuration not stated),6.8*,i,i,i,i,22%*,34%*,i
O=C(NCc1ccc(F)cc1)c1cnn2ccccc12,i,i,i,i,i,/,/,/
FC(F)(F)c1cccc(-c2nn[nH]n2)c1,4.8*,i,i,i,i,i,i,i
